The test system of assay [1] is MCF7. As to the kind of experiment: Effect on the MCF-7 cell proliferation at 10e-8 M. The format is functional, Homo sapiens. Summed up:
(§1)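 MCF-7 cells seeded at 5000 cells/mL; compounds added after 24 h, final 10^-8, 10^-7 and 10^-6 M, alone or with 10^-8 M estradiol. After 5 days of culture, monolayer fixed in 90% ethanol and stained with hematoxylin; absorbance read at 540 nm as a measure of cell number. Mean of four separate cultures, expressed as percentage of control.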

For assay [2], the system named is MCF7. As to the kind of experiment: Effect on the MCF-7 cell growth at 10e-6 M. The format is functional, Homo sapiens. The method, boiled down:
as §1

The test system of assay [3] is MCF7. As to the kind of experiment: Effect on the MCF-7 cell proliferation at 10e-7 M. The format is functional, Homo sapiens. The method, boiled down:
as §1

For assay [4], the target named is Estrogen receptor (Homo sapiens) (UniProt Q92731+P03372). Description: Relative binding affinity for estrogen receptor of MCF-7 cells. It counts as cell-based. The note with it: MCF7. Summed up:
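Whole MCF-7 cells incubated 50 min at 37 °C with 10^-9 M [3H]estradiol, without or with test compound or unlabeled estradiol reference (10^-10 to 10^-6 M). Bound material extracted with EtOH and receptor-bound [3H]estradiol measured. RBA calculated as in the calf uterine cytosol competition assay.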

In the case of `CC/C(=C(\c1ccccc1)c1ccc(O)cc1)c1ccccc1.C[C@]12CC[C@@H]3c4ccc(O)cc4CC[C@H]3[C@@H]1CC[C@@H]2O`, the Activity in assay [1] is listed as 0.229; in assay [2] it was 0.108; in assay [3] it was 0.138.

In assay [4], `CC[C@H](c1ccccc1)[C@@H](c1ccccc1)c1ccc(OCCN(C)C)cc1` yielded a Relative binding affinity of 0.04.

Regarding `CC/C(=C(\c1ccccc1)c1ccc(O)cc1)c1ccccc1`, the Activity in assay [1] turned out to be 0.121; in assay [2] it was 0.131; in assay [3] it was 0.12.

As to `CC/C(=C(/c1ccccc1)c1ccc(O)cc1)c1ccccc1`, the Activity in assay [1] was determined as 0.557; in assay [2] it was 0.428; in assay [3], 0.486.

In the case of `CC/C(=C(/c1ccccc1)c1ccc(O)cc1)c1ccccc1.C[C@]12CC[C@@H]3c4ccc(O)cc4CC[C@H]3[C@@H]1CC[C@H]2O`, the Activity worked out at 0.696 in assay [1], 0.41 in assay [2] and 0.607 in assay [3].

The molecule `CC[C@@H](c1ccccc1)[C@H](c1ccccc1)c1ccc(OCCN(C)C)cc1` came in with a Relative binding affinity in assay [4] of 0.02.

For the origin of these results see ChEMBL document CHEMBL1123609, “Synthesis, conformational considerations, and estrogen receptor binding of diastereoisomers and enantiomers of 1-[4-[2-(dimethylamino)ethoxy]phenyl]-1,2-diphenylbutane (dihydrotamoxifen)” (1987).
